Measurements as given in publication PMC6108325 (Bioorganic & medicinal chemistry, 2014).
Converted amounts (≈) assume the structure as drawn.

Tests used:
[1] = biological target: MRSA PK (Staphylococcus aureus, UniProt Q6GG09); assay: MRSA PK enzyme inhibition assay; type: biochemical, methicillin-resistant Staphylococcus aureus; conditions: for fold more potent than 33c: MRSA PK inhibition relative to 33c; for fold decrease in activity compared to 10a: MRSA PK inhibition relative to 10a
Procedure, shortened: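 His-tagged recombinant MRSA pyruvate kinase construct, prepared as in earlier work. […] IC50 was calculated from a triplicate 15-point titration. Where no IC50 was obtained, % inhibition at the highest concentration tested was reported.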

[2] = system: S. aureus ATCC 29213; assay: In vitro susceptibility testing; type: cell-based, Staphylococcus aureus
[3] = system: S. aureus (ATCC29213); assay: MIC in absence and presence of efflux inhibitor verapamil; type: cell-based, Staphylococcus aureus
[4] = system: Wild-type S. aureus LAC; assay: Bacterial killing assay, wild type; type: cell-based, Staphylococcus aureus; conditions: 1.6 μM, aerobic growth in BHI
[5] = system: S. aureus LAC Δpyk::Erm^R; assay: Bacterial killing assay, PK-deficient mutant; type: cell-based, Staphylococcus aureus; conditions: 1.6 μM
[6] = system: MRSA strain MW2 (USA400); assay: In vitro susceptibility testing; type: cell-based, methicillin-resistant Staphylococcus aureus; conditions: CAMHB
[7] = Staphylococcus aureus, ATCC29213
[8] = Staphylococcus aureus, ATCC29213, absence of verapamil

Chain of MRSA PK (Q6GG09 whole entry): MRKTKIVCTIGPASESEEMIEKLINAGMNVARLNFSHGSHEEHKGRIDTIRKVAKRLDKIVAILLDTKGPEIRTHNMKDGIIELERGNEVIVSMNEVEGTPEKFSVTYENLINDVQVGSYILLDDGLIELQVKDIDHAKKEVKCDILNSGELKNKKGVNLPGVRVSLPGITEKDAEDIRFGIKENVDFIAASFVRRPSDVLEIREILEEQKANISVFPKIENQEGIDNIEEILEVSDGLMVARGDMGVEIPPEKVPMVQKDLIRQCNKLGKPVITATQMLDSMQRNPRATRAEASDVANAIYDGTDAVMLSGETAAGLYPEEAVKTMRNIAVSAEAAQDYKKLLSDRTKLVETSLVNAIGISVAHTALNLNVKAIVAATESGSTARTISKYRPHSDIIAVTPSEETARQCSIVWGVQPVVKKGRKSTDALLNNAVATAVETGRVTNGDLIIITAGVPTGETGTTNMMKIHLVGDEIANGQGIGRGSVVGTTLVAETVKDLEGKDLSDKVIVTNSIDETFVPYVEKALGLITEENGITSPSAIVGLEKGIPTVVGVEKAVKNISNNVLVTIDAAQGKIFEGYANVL

2-(4-(1H-Indol-2-yl)-3-nitrophenyl)-6-bromo-1H-indole [33d]
fold more potent than 33c [1]: 2–3 fold
% Inhibition of MRSA PK ([1]; at 10 μM (Table 4)): 86.2%
IC50 ([1]; triplicate 15-point titration): 1.8 nM

5′,6-Dibromo-1-methyl-1H,2′H-2,2′-biindole [12b]
% inhibition at the highest concentration tested ([1]; @ 10 μM): 25% @ 10 μM

Brc1ccc2cc(-c3cc4ccc(Br)cc4[nH]3)[nH]c2c1 [10b, 6,6′-Dibromo-1H,1′H-2,2′-biindole]
MIC [2, 7]: 16 µg/mL (≈ 41 µM)
MIC [3, 8]: 16 µg/mL

Brc1ccc2[nH]c(-c3cc4ccc(Br)cc4[nH]3)cc2c1 [10c, 5,6-Bibromo-1H,1′H-2,2′-biiindole]
MIC [2, 7]: 0.3 µg/mL (≈ 0.769 µM)

Clc1ccc2[nH]c(-c3cc4ccc(Br)cc4[nH]3)cc2c1 [10d, 6′-Bromo-5-chloro-1H,1′H-2,2′-biindole]
MIC [2, 7]: 0.3 µg/mL (≈ 0.868 µM)
bactericidal effect [4]: highly bactericidal
bactericidal effect ([5]; TSB without glucose + 1% sodium pyruvate (TSB-G+P)): unable to kill
bactericidal effect ([5]; aerobic growth in BHI): merely acted statically

Fc1ccc2[nH]c(-c3cc4ccc(Br)cc4[nH]3)cc2c1 [10e, 6′-Bromo-5-fluoro-1H,1′H-2,2′-biindole]
MIC [2, 7]: 0.3 µg/mL (≈ 0.911 µM)

Brc1ccc2[nH]c(-c3cc4cc(Br)ccc4[nH]3)cc2c1 [10i, 5,5′-Bibromo-1H,1′H-2,2′-biindole]
MIC [2, 7]: > 64 µg/mL

Brc1cc2cc(-c3cc4cc(Br)c(Br)cc4[nH]3)[nH]c2cc1Br [10l, 5,5′,6,6′-Tetrabromo-1H,1′H-2,2′-biindole]
MIC [2, 7]: > 64 µg/mL
MIC ([2]; minimum concentration to give >98% inhibition of growth): > 64 µg/mL
MIC [3, 8]: > 64 µg/mL
shift of MIC by verapamil ([3]; absence vs presence of verapamil (200 mg/L)): at least fourfold

Brc1ccc2cc(-c3nc4ccccc4s3)[nH]c2c1 [22a, 2-(6-Bromo-1H-indol-2-yl)benzo[d]thiazole]
fold decrease in activity compared to 10a [1]: 5–8 fold

Brc1ccc2cc(-c3cc4ccccc4o3)[nH]c2c1 [22b, 2-(Benzofuran-2-yl)-6-bromo-1H-indole]
fold decrease in activity compared to 10a [1]: 5–8 fold

COc1cc(-c2cc3ccccc3[nH]2)ccc1-c1cc2ccc(Br)cc2[nH]1 [33e, 2-(4-(1H-Indol-2-yl)-2-methoxyphenyl)-6-bromo-1H-indole]
fold more potent than 33c [1]: 2–3 fold

CN[C@H](CC(C)C)C(=O)N[C@H]1C(=O)N[C@@H](CC(N)=O)C(=O)N[C@H]2C(=O)N[C@H]3C(=O)N[C@H](C(=O)N[C@H](C(=O)O)c4cc(O)cc(O)c4-c4cc3ccc4O)[C@H](O)c3ccc(c(Cl)c3)Oc3cc2cc(c3O[C@@H]2O[C@H](CO)[C@@H](O)[C@H](O)[C@H]2O[C@H]2C[C@](C)(N)[C@H](O)[C@H](C)O2)Oc2ccc(cc2Cl)[C@H]1O [vancomycin, reference compound]
MIC [6]: 2 µg/mL (≈ 1.38 µM)
MIC [3, 7]: 2 µg/mL
MIC ([3]; presence of verapamil (200 mg/L)): 2 µg/mL
